The text below walks through data of ChEMBL document CHEMBL6127074, “Isolation and Characterization of the Cyanobacterial Macrolide Glycoside Moorenaside, an Anti-Inflammatory Analogue of Aurisides Targeting the Keap1/Nrf2 Pathway” (J Nat Prod, 2024).

Data set [1] concerns KB. Briefly: Antiproliferative activity against human KB cells. It counts as functional, cell-based.
For data set [2], the system named is LoVo. Briefly: Antiproliferative activity against human LoVo cells. The format is functional, cell-based.
The subject of data set [3] is Trypanosoma brucei rhodesiense. Briefly: Antiparasitic activity against Trypanosoma brucei rhodesiense. The format is functional, organism-based.
For data set [4], the system named is HEK293. Briefly: Cytotoxicity against HEK293 ARE-luc cells at 1 to 32 uM incubated for 24 hrs by MTT assay. The format is toxicity, cell-based. Conditions: human, hek293, 24 h, dose 1-32 µM. In a few lines: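 HEK293 ARE-luc cells seeded 10,000/well and left overnight, then treated with half-log dilutions from 32 μM, tBHQ 10 μM, or 0.5% DMSO for 24 h. Viability was read by MTT; mean ± SD, n = 3.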
A general note: Tetrazolium assays rely on reduction of a dye to a coloured formazan, in cell work by metabolically active cells.

In data set [5] the test system is HEK293. Briefly: Activation of Nrf2-ARE pathway in HEK293 cells transfected with firefly luciferase reporter assessed as fold increase in Nrf2 activity at 32 uM incubated for 24 hrs by ARE luciferase reporter gene based microplate reader assay. It counts as cell-based. Conditions: Homo sapiens, filed as activator. In a few lines:
(§1)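 HEK293 cells stably carrying an ARE-driven firefly luciferase reporter, grown in DMEM with 10% FBS at 37 °C and 5% CO2, seeded 10,000/well and left overnight. Half-log serial dilutions from 32 μM were added, with tBHQ (10 μM) as positive control and 0.5% DMSO as vehicle. Luminescence was read with BriteLite reagent after 24 h and expressed as fold activity; n = 3.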
A general note: In a reporter assay the amount or activity of a reporter protein is the signal.

Data set [6] concerns HEK293. Description: Activation of Nrf2-ARE pathway in HEK293 cells transfected with firefly luciferase reporter assessed as fold increase in Nrf2 activity at 10 uM incubated for 24 hrs by ARE luciferase reporter gene based microplate reader assay. It counts as cell-based. Conditions: Homo sapiens, filed as activator. In a few lines: as §1
For data set [7], the system named is RAW264.7. Description: Anti-inflammatory activity in LPS induced mouse RAW264.7 cells assessed as reduction in NO production at 32 uM preincubated for 1 hr followed by LPS stimulation and measured after 24 hrs by Griess reagent based plate reader assay. The format is functional, cell-based. Conditions: time 25.0 hrs. In a few lines: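 RAW264.7 cells seeded 20,000/well, pretreated 1 h with half-log dilutions from 32 μM (0.5% DMSO vehicle), then stimulated with LPS 1 μg/mL. Unstimulated controls were included. After 24 h the supernatant was mixed with Griess reagent and absorbance read at 540 nm. NO was calculated from a nitrite standard curve. Mean ± SD, n = 3, t-test against DMSO + LPS.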

Data set [8] deals with RAW264.7. Description: Cytotoxicity against mouse RAW264.7 cells at 32 uM incubated for 24 hrs by MTT assay. The format is toxicity, cell-based. Conditions: raw264.7, 24 h. In a few lines:
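RAW264.7 cells seeded 20,000/well and treated for 24 h with half-log dilutions from 32 μM together with LPS 1 μg/mL (0.5% DMSO vehicle). Viability was read by MTT in parallel with the NO assay; mean ± SD, n = 3.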

Data set [9] concerns RAW264.7. Description: Anti-inflammatory activity in LPS induced mouse RAW264.7 cells assessed as fold increase in Nqo1 transcript level at 32 uM preincubated for 1 hr followed by LPS stimulation and measured after 12 hrs by TaqMan analysis. It counts as functional. Conditions: time 13 hrs. In a few lines: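 RAW264.7 cells seeded 175,000/well, given fresh medium, pretreated 1 h with half-log dilutions from 32 μM (0.5% DMSO vehicle), then stimulated with LPS 1 μg/mL for 12 h. Unstimulated wells were run alongside. RNA was extracted and reverse transcribed with oligo(dT), then measured by TaqMan qPCR for Nqo1 and iNos with actin as the endogenous control. Mean ± SD, n = 3, two-tailed unpaired t-test against DMSO + LPS.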
In general terms: Quantitative PCR measures a nucleic acid by following its amplification.

Data set [10] deals with HCT-116. Briefly: Antiproliferative activity against human HCT-116 cells assessed as cell viability at 32 uM incubated for 48 hrs by MTT assay. Conditions: HCT-116, 48 h.

Activity calls are given as the source filed them. No cut-off for these calls is given here.

A word on the IC50: it is the concentration that inhibits the measured activity by half. Usually viability stands for the share of living cells, or the viability signal relative to a control.

For `CO[C@@H]1[C@@H](OC)[C@@H](O)[C@H](O[C@H]2C[C@@]3(O)CC(=O)O[C@@](C)(CC/C=C/C=C/Br)C[C@H](O)[C@@H](C)CC[C@H](O3)[C@@H]2C)O[C@H]1C`, the IC50 in [1] is 4.3 µM; in data set [2], 15 µM.

In the case of `CCCCC/C=C/C=C/[C@H]1OC(=O)C[C@@H]2O[C@H](C[C@H](O)C[C@H](C)C[C@@H](O)C1(C)C)C[C@H](O[C@@H]1OC[C@@H](OC)[C@H](O)[C@H]1O)C2(C)C`, in [3], the IC50 stood at 11 µM.

`CO[C@@H]1[C@@H](O)[C@@H](OC)[C@H](O[C@@H]2C[C@H]3O[C@@](O)(C2)[C@H](C)C(=O)O[C@@H](/C=C/C=C/Br)C/C(C)=C/C(=O)C3(C)C)O[C@H]1C`: the Activity entry in data set [4] and in data set [8] was “Non-Toxic” each time. The figures for the fold change (FC) in [5], in [6] and in [9] were 7.7, 2.5 and 5, respectively. In data set [7], the outcome was Active. Further, in data set [10], the viability at 32 µM came out at 55%.

As for `C=CCCC/C=C/C=C/[C@H]1OC(=O)C[C@@H]2O[C@H](C[C@H](O)C[C@H](C)C[C@@H](O)C1(C)C)C[C@H](O[C@@H]1OC[C@@H](OC)[C@H](O)[C@H]1O)C2(C)C`, the IC50 in data set [3] worked out at 11 µM.
